Screens (PubChem)
STAT3 blocker: IL-6 driven STAT3 reporter inhibitors, primary screen, U3A cells, luciferase, luminescence, MLSCN library; IL-6 STAT3-luciferase reporter; host cell line lacks STAT1; inhibition, % at 5.5 µM; 190,000 tested, 0.89% active; AID 862, 2007;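 active means inhibition above the mean inhibition across all screened compounds plus 3 SD, cut at about 44% in these data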;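 further: 0% = DMSO only wells and 100% = 100 µM nifuroxazide control wells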
STAT1 inh: STAT1 signaling inhibitors, primary screen, cell-based, HTS, luciferase reporter; NIH 3T3 STAT1-luciferase reporter, IFN-gamma, luminescence; inhibition, % at 5.5 µM; 200,000 tested, 0.35% active;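 active means inhibition above a set limit, the mean inhibition across all tested compounds plus 3 SD, cut at about 34% in these data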;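 further: 0% = IFN-gamma with DMSO and 100% = IFN-gamma with 300 µM nifuroxazide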
APP 5'UTR act: activators of APP 5'UTR luciferase reporter, primary screen, SH-SY5Y cells; SH-SY5Y APP 5'UTR luciferase reporter, luminescence; zero percent = DMSO vehicle wells; activation, % at 2 µM; 190,000 tested, 1% active; AID 1276, 2008;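 active means activation above a set limit, based on mean plus 3 SD of controls, cut at about 140% in these data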
NF-kB expr up: activators of NF-kB expression in neurons, primary screen, cell-based, HTS | human neuronal cells, NF-kB reporter expression; stronger effect = higher value | fold change at 12.5 µM | 190,000 tested, 1.6% active | AID 1239, 2008; in the data active means fold change above about 3.3
STAT1 activator: STAT1 signaling activators, primary screen, cell-based, HTS, luciferase reporter. NIH 3T3 STAT1-luciferase reporter, IFN-gamma, luminescence; 100% = IFN-gamma alone, no compound. activation (% of control), % at 5.5 µM. 200,000 tested, 2.6% active. AID 932, 2007;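 active means activation above the screen-wide mean activation plus 3 SD, cut at about 130% in these data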;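 further: raw ratio to IFN-gamma control signal so 100% means no change and 0% no light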
STAT3 activator: IL-6 driven STAT3 reporter potentiators, primary screen, U3A cells, luciferase, luminescence, MLSCN library. activation (% of control), % at 5.6 µM. AID 871, 2007. 190,000 tested, 0.91% active. IL-6 STAT3-luciferase reporter; 100% = signal with IL-6 EC80 alone;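 active means activation above the screen-wide mean of compound activation plus 3 SD, cut at about 130% in these data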;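 further: 0% = background luminescence of wells with medium and substrate only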
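system = STAT3-luciferase reporter U3A cells | reagent = IL-6 stimulus at 33 ng/mL final | timing = 1 h compound pre-exposure, 6 h IL-6 stimulation, 37 °C | measured by = luminescence | evaluation = % activation versus median of IL-6-stimulated wells | control set = IL-6-only wells as 100% reference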
Active calls of the source: *; / = no result given. Sampled rows, rich in hits. Any-hit rate of the full collection: about 5.1%.

SMILES	STAT3 blocker	STAT1 inh	APP 5'UTR act	NF-kB expr up	STAT1 activator	STAT3 activator
COc1ccc(-c2nc(CC(=O)O)cs2)cc1	4	1	7	0.91	99	100
COc1ccc(-c2cc(C(=O)NC(C)C)no2)cc1	10	-43	106	3.7*	144*	92
c1cnc2c(OCc3nc4ccccc4[nH]3)cccc2c1	-63	-48	/	2.7	144*	156*
N#Cc1cn(-c2ccccc2)nc1-c1ccc2c(c1)OCCO2	-16	-50	118	2.2	146*	114
CCC(C)(C#CCN1CCCCC1)OC(C)=O (stereo unspecified)	-4	-6	31	1	105	105
O=C(Oc1ccc2ccccc2c1)c1ccco1	3	-8	-19	1.2	106	101
c1ccc(Sc2cnc3ccccc3n2)cc1	-12	-36	38	1.6	134*	110
O=C(Nc1ccc(Cl)cc1)NC1CCCCC1	-15	-43	46	2.6	138*	115
C/C=C/COC(=O)c1[nH]c2c(c1C)C(=O)CC(c1ccco1)C2 (stereo unspecified)	3	15	-95	1.9	87	102
COc1ccc(C)cc1NC(=O)c1cc2c(s1)CCC2	-19	-12	14	1.3	111	112
COC(=O)c1[nH]c2ccccc2c1NC(=O)CN1CCN(C(=O)c2ccco2)CC1	8	-4	-2	0.69	103	97
Cc1ccc(C2NC(=O)c3c(sc4c3CCN(C)C4)N2)s1 (stereo unspecified)	-6	-42	10	1.2	138*	110
Cc1ccsc1C(=O)OCC(=O)N1CCc2ccccc2C1	16	-49	63	1.1	144*	91
COc1ccc(-n2nc(C(=O)NCC(=O)N3CCN(c4ccccn4)CC3)c3ccccc3c2=O)cc1	-2	-41	33	1	137*	105
O=C1NC2(CCCC2)Oc2ccccc21	0	4	23	3.5*	95	101
CC(=O)c1cc(C#N)c(N2CCCC2)nc1C	4	-8	-19	1.5	105	101
CC1CC(C)CN(c2ncnc3c2cnn3-c2ccc(Cl)cc2)C1 (stereo unspecified)	-1	-18	233*	0.87	118	101
CC(C)(C)C(=O)CSc1nnc(Nc2ccccc2)s1	-10	-35	16	1.8	130*	113
Cc1ccc(OCc2cnc(Cl)s2)c(C)c1	11	-45	43	1.1	137*	95
Oc1ccc(/C=N/Nc2ncc(Br)cn2)c(O)c1	13	-13	19	5*	112	93
O=C(/C=C/c1ccc2c(c1)OCCCO2)c1ccccc1O	-8	-31	216*	3.6*	128	107
O=C(CN1C(=O)CC(c2ccccc2)S(=O)(=O)c2ccccc21)N1CCCCC1 (stereo unspecified)	6	-3	-2	0.78	102	105
O=C(Nc1ccccc1)c1cc(N2CCOCC2)nc2ccccc12	-16	-7	0	1.1	106	114
O=C(Nc1nc(-c2ccc(Cl)cc2Cl)cs1)c1ccc(OCC2CCCO2)cc1 (stereo unspecified)	5	-9	11	0.52	108	98
COc1ccccc1NC(=S)Nc1ccc2cn[nH]c2c1	-38	-6	20	1.2	103	131
SMILES	STAT3 blocker	STAT1 inh	APP 5'UTR act	NF-kB expr up	STAT1 activator	STAT3 activator
COc1ccccc1C1=NC(c2ccc(C)cc2)N=C1C (stereo unspecified)	-5	-38	38	2.1	135*	107
COc1ccc(NC(=S)N2CCNC(=O)C2CC(=O)Nc2ccc(C)cc2)cc1 (stereo unspecified)	-14	-10	8	0.81	109	115
COCC(=O)Nc1nnc(-c2ccc(C(C)(C)C)cc2)s1	15	-39	142*	8.4*	136*	91
CC(C)OC(=O)CSc1nc2cc3c(cc2cc1C#N)OCO3	-6	-14	84	1.4	113	107
O=c1oc2ccccc2n1CSc1nc2ccccc2s1	-10	-40	96	3.3*	137*	115
O=C(/C=C/c1ccc(Cl)cc1)NCc1ccco1	-10	-15	21	1.8	113	106
O=C(c1ccccc1)c1cccs1	8	2	5	/	97	97
CCSc1nc(O)c(Cc2ccccc2)c(=O)[nH]1	12	2	2	0.91	98	95
Cc1csc(NC(=O)c2cncc(Br)c2)n1	22	-32	132	3.3*	128	86
c1ccn2c(SCc3cn4ccsc4n3)nnc2c1	-11	-42	45	2.2	138*	112
CCN(CC)S(=O)(=O)c1ccc(C)c(NC(=O)COC(=O)c2ccc(C)c(S(=O)(=O)N3CCOCC3)c2)c1	1	1	/	1.4	99	98
Nc1ccc(Nc2ccccc2N)cc1	0	-10	-1	1.1	110	106
Cn1cccc1C(=O)Nc1nc(-c2ccccn2)cs1	17	-39	43	5.1*	135*	91
CC(=O)c1c(C)[nH]c(C(=O)Nc2ccc(C)cn2)c1C	90*	39*	58	1.4	64	24
Cc1nn(-c2ccccc2)c(N)c1C(O)(CSc1nccn1C)C(F)(F)F (stereo unspecified)	-14	-5	/	0.99	105	110
CCN(CC)c1ccc(C(=O)Nc2cccc(F)c2)cc1	35	-30	181*	8.4*	127	77
O=C(Nc1nc2ccccc2s1)c1cc2c(s1)-c1ccccc1OC2	5	-24	5	2	122	103
C(=N\Nc1ncnc2ccccc12)/c1ccccc1	28	-33	63	6*	132*	82
Fc1ccc(-c2nnc(-c3ccc(Cl)cc3)o2)cc1	23	-38	37	4.2*	135*	82
CC(C)(C)c1ccc(/C=N/Nc2ccc(C(=O)O)cc2)cc1	88*	74*	55	4.5*	34	27
CCc1cc2cc(C(=O)Nc3ccccc3F)sc2s1	42	-50	163*	2.7	146*	69
COc1ccc(-c2cc(-c3ccccc3O)[nH]n2)cc1	19	-6	192*	7.1*	106	86
C=CCNc1nc(-c2ccc(O)c(C(N)=O)c2)cs1	8	-8	3	1.1	101	94
CCSc1nnc(Cc2cc(=O)[nH]c(=O)[nH]2)n1-c1cc(C)ccc1C	2	-1	-8	1.2	101	103
